According to ChEMBL document CHEMBL1134635, “Aziridinyl quinone antitumor agents based on indoles and cyclopent[b]indoles: structure-activity relationships for cytotoxicity and antitumor activity” (2001):

Tests used:
NCI-H460 [1] = assay: Concentration of the drug required for 50% growth inhibition against NSC (non small cell) H460 cell line.; type: functional; conditions: Homo sapiens
NCI-H460 [2] = assay: Concentration required for 50% cell kill. against NSC H460 cell line.; type: functional; conditions: Homo sapiens; for CC50: read-out: Log LC50 (the source's name) (converted)
NCI-H460 [3] = assay: Concentration of the drug required for total growth inhibition against NSC H460 cell line.; type: functional; conditions: Homo sapiens, read-out: Log TGI (converted)
Nucleic Acid = assay: % of DNA reductive alkylation determined by catalytic reduction of aziridinyl quinones in presence of 600 bp calf thymus DNA; type: functional; design: concentration or dose not given beside the values; conditions: Bos taurus
Outline: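 Calf thymus DNA (1-2 mg, sonicated to ~600 bp) in 0.05 M Tris pH 7.4 with Pd/C, quinone added at 5:1 base pair equivalents in DMSO. Degassed under argon, H2-purged 10 min, argon-purged, then 30 °C for 24 h anaerobically. Catalyst filtered off, DNA ethanol-precipitated twice, and alkylation quantified by absorbance at 550 nm (ε 800 M-1 cm-1).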

[4] = tested on: Panel NCI-60 (60 carcinoma cell lines); assay: Cancer specificity was measured from the +/- value under average log LC50 60-cell line.; type: functional; conditions: Homo sapiens, read-out: Average log LC50 (converted)
[5] = biological target: NAD(P)H dehydrogenase [quinone] 1 (Homo sapiens) (UniProt P15559); assay: The substrate specificity obtained from the ratio of Vmax to KM for human DT-diaphorase (from non-small-cell lung NCI-H460 cell line); type: cell-based
Outline: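 Recombinant human DT-diaphorase (from NCI-H460) at 1.4 × 10^-9 M final with 0.3 mM NADH in Tris buffer, quinone 1.3 × 10-6 to 6.7 × 10^-5 M final from a 4.0 mM DMSO stock. Both parts argon-purged 20 min and held at 30 °C 10 min, then mixed.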

B16 [6] = assay: Treated over control values(T/C) were measured at day 25 by B16 melanoma syngraft assay at 5 mg/kg/day on day 9 after sc tumor implantation of 10 E(5) cells; type: functional, Mus musculus; conditions: route subcutaneous
Outline: (§1)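 B16 melanoma syngraft in C57/bl mice, 10^5 cells implanted subcutaneously in the front flank on day 0. T/C recorded at day 25. Toxic means early lethality, or ≥50% lethality before any control deaths.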

B16 [7] = assay: Treated over control values(T/C) were measured at day 25 by B16 melanoma syngraft assay at 2 mg/kg/day on day 1 after sc tumor implantation of 10 E(5) cells; type: functional, Mus musculus; conditions: route subcutaneous; outline: as §1
B16 [8] = assay: Treated over control values(T/C) were measured at day 25 by B16 melanoma syngraft assay at 3 mg/kg/day on day 5 after sc tumor implantation of 10 E(5) cells; type: functional, Mus musculus; conditions: route subcutaneous; outline: as §1
NCI-H460 [9] = assay: Concentration required for total growth inhibition against NSC H460 cell line.; type: functional; conditions: Homo sapiens, read-out: Log TGI (converted)
NCI-H460 [10] = assay: Concentration required for 50% growth inhibition against NSC (non small cell) H460 cell line.; type: functional; conditions: Homo sapiens
[11] = tested on: Panel NCI-60 (60 carcinoma cell lines); assay: Cancer specificity was measured from the +/- value under average log LC50 NCI 60-cell line.; type: functional; conditions: Homo sapiens, read-out: Average log LC50 (converted)
NCI-H460 [12] = assay: Concentration required for 50% cell kill against NSC H460 cell line.; type: functional; conditions: Homo sapiens, read-out: Log LC50 (the source's name) (converted)
[13] = tested on: Panel NCI-60 (60 carcinoma cell lines); assay: Cancer specificity was measured from the +/- value under average log LC50 60-cell line; type: functional; conditions: Homo sapiens, read-out: Average log LC50 (converted)

NAD(P)H dehydrogenase [quinone] 1 (Homo sapiens), sequence (P15559 whole entry): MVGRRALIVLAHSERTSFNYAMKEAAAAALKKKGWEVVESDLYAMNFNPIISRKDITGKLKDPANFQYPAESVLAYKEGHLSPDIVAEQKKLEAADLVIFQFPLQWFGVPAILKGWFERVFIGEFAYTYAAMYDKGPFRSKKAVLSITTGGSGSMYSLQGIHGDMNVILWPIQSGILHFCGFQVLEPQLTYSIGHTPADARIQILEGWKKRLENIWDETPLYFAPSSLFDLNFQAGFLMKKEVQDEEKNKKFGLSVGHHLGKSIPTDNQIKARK

Row | SMILES | GI50 (NCI-H460 [1]) [nM] | TGI (NCI-H460 [3]) [nM] | Activity (Nucleic Acid) [%] | LC50 [4] [nM] | Ratio [5] | Activity (B16 [6]) [%] | Activity (B16 [7]) [%] | Activity (B16 [8]) [%] | other results
1 | CC1=C(N2CC2)C(=O)c2c([nH]c3c2CCC3O)C1=O (stereo not given) | 10 | 21.4 | 11.2 | 18200 | 147000 |  |  |  | LC50 (NCI-H460 [2]): 851 nM
2 | Cn1c(CO)c(CO)c2c1C(=O)C=C(N1CC1)C2=O | 10 | 10 | 3.8 | 4470 | 302000 | >50 | >50 | >50 | LC50 (NCI-H460 [2]): 10 nM
3 | CCOC(=O)c1[nH]c2c(c1CO)C(=O)C(N1CC1)=C(C)C2=O | 10 | 10.2 | 5.6 | 2040 | 403000 |  |  |  | CC50 (NCI-H460 [2]): 87.1 nM
4 | CC(=O)OC1CCc2c3c(n(C)c21)C(=O)C(N1CC1)=C(C)C3=O (stereo not given) |  |  | 1.4 |  | 30000 |  |  |  | 
5 | CC(=O)OC1CCc2c3c(n(C(C)=O)c21)C(=O)C=C(N1CC1)C3=O (stereo not given) |  |  | 14 |  | 705000 |  |  |  | 
6 | CC1=C(N2CC2)C(=O)c2c(c(CO)c(CO)n2C)C1=O |  |  | 0 |  | 41700 | >50 |  |  | TGI (NCI-H460 [9]): 219 nM; GI50 (NCI-H460 [10]): 38.9 nM
7 | CC1=C(N2CC2)C(=O)c2[nH]c(CO)c(C)c2C1=O |  |  |  |  |  | 34 | 61 | 37 | 
8 | CC1=C(N2CC2)C(=O)c2[nH]c3c(c2C1=O)CCC3O (stereo not given) | 10 | 107 | 10 | 72400 | 142000 | 45 | 75 |  | 
9 | CC(=O)OCc1[nH]c2c(c1C)C(=O)C(N1CC1)=C(C)C2=O |  |  |  |  |  | >50 | 47 | >50 | 
10 | O=C1C(N2CC2)=CC(=O)c2c1[nH]c(CO)c2CO | 138 | 1150 | 3.4 | 8510 | 274000 |  |  |  | LC50 (NCI-H460 [2]): 11700 nM
11 | CC(=O)OC1CCc2c1[nH]c1c2C(=O)C=C(N2CC2)C1=O (stereo not given) |  |  | 29 |  | 802000 | >50 |  |  | 
12 | CC(=O)OC1CCc2c1[nH]c1c2C(=O)C(N2CC2)=C(C)C1=O (stereo not given) |  |  | 21 |  | 65500 |  |  |  | 
13 | CC1=C(N2CC2)C(=O)c2c(c3c(n2C)C(O)CC3)C1=O (stereo not given) | 1260 | 7590 | 0.3 | 100000 | 85500 |  |  |  | LC50 (NCI-H460 [2]): 50100 nM
14 | CCOC(=O)c1[nH]c2c(c1COC(C)=O)C(=O)C(N1CC1)=CC2=O | 37.1 | 170 | 91.2 | 2400 | 722000 |  |  |  | CC50 (NCI-H460 [2]): 603 nM
15 | CCOC(=O)c1[nH]c2c(c1CO)C(=O)C(N1CC1)=CC2=O | 10 | 100 | 37 | 1620 | 4.3e+06 |  |  |  | LC50 (NCI-H460 [2]): 631 nM
16 | O=C1C=C(N2CC2)C(=O)c2c1[nH]c1c2CCC1O (stereo not given) |  |  | 22.5 |  | 405000 |  |  |  | CC50 [11]: 2190 nM; TGI (NCI-H460 [9]): 102 nM; GI50 (NCI-H460 [10]): 10 nM; CC50 (NCI-H460 [12]): 295 nM

Row | SMILES | GI50 (NCI-H460 [1]) [nM] | TGI (NCI-H460 [3]) [nM] | Activity (Nucleic Acid) [%] | LC50 [4] [nM] | Ratio [5] | Activity (B16 [6]) [%] | Activity (B16 [7]) [%] | Activity (B16 [8]) [%] | other results
17 | CC(=O)OC1CCc2c3c(n(C(C)=O)c21)C(=O)C(N1CC1)=CC3=O (stereo not given) |  |  | 12 |  | 234000 | >50 | 50 | >50 | 
18 | CC1=C(N2CC2)C(=O)c2c([nH]c(CO)c2CO)C1=O | 10 | 32.4 | 2 | 2880 | 81500 | >50 | 36 | >50 | LC50 (NCI-H460 [2]): 1170 nM
19 | CC(=O)OC1CCc2c3c(n(C(C)=O)c21)C(=O)C(N1CC1)=C(C)C3=O (stereo not given) | 83.2 | 437 | 9 | 25100 | 56200 | 15 | 37 | 15 | LC50 (NCI-H460 [2]): 5010 nM
20 | O=C1C(N2CC2)=CC(=O)c2c1[nH]c1c2CCC1O (stereo not given) | 7.24 | 57.5 | 30 | 2570 | 128000 |  |  |  | CC50 (NCI-H460 [2]): 1780 nM
21 | CC1=C(N2CC2)C(=O)c2[nH]c(CO)c(CO)c2C1=O |  |  | 4 |  | 106000 | >50 | 54 | >50 | 
22 | CC1=C(N2CC2)C(=O)c2[nH]c(C)c(C)c2C1=O |  |  |  |  |  | >50 | 22 | >50 | 
23 | CC(=O)OC1CCc2c1[nH]c1c2C(=O)C(C)=C(N2CC2)C1=O (stereo not given) | 112 | 676 | 44 | 21400 | 160000 |  |  |  | LC50 (NCI-H460 [2]): 1230 nM
24 | CC(=O)OC1CCc2c3c(n(C(C)=O)c21)C(=O)C(C)=C(N1CC1)C3=O (stereo not given) |  |  | 1.2 |  | 132000 |  |  |  | 
25 | CCOC(=O)c1[nH]c2c(c1CO)C(=O)C=C(N1CC1)C2=O | 1580 | 4070 | 2.2 |  |  |  |  |  | CC50 [13]: 4790 nM
26 | CC(=O)OCc1[nH]c2c(c1COC(C)=O)C(=O)C(N1CC1)=CC2=O |  |  | 43 |  | 172000 |  |  |  | 
27 | O=C1C=C(N2CC2)C(=O)c2c1[nH]c(CO)c2CO |  |  | 16.7 |  | 587000 | >50 | >50 | >50 | 
28 | CC1=C(N2CC2)C(=O)c2c(CO)c(CO)n(C)c2C1=O |  |  | 0 |  | 32600 |  |  |  | 
29 | CC(=O)OCc1[nH]c2c(c1COC(C)=O)C(=O)C(C)=C(N1CC1)C2=O | 35.5 | 178 | 37 | 30200 | 158000 | >50 | 74 | >50 | CC50 (NCI-H460 [2]): 603 nM
30 | CC1=C(N2CC2)C(=O)c2c([nH]c(C)c2C)C1=O |  |  |  |  |  | >50 | 10 | 60 | 
31 | CC(=O)OC1CCc2c1[nH]c1c2C(=O)C(N2CC2)=CC1=O (stereo not given) |  |  | 34 |  | 651000 |  |  |  | 
